Screening results as filed in PubChem BioAssay.
KCNK3 inh – human KCNK3 channel inhibitors, primary screen, CHO cells, FluxOR thallium flux, B-score | Potassium channel subfamily K member 3 (Homo sapiens), O14649 | FluxOR fluorescence; active compounds read low | B-score at 10 µM | 0.84% of 340,000 active | AID 602410, 2012;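 active = B-score under library mean minus 4 SD, starting fluorescence ratio at most library mean plus 5 SD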;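 also: more negative B-score means stronger inhibition of thallium flux through KCNK3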
KCNQ1 pot – potentiators or activators of KCNQ1 channel, primary screen, cell-based, thallium flux, high-throughput; 0.35% of 310,000 active; B-score at 10 µM; AID 2648, 2010; CHO-K1 KCNQ1, thallium flux FluxOR fluorescence; active compounds read high;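 active = fluorescence ratio B-score, a plate-corrected score, at least three library SD, with initial intensity B-score within 5 SD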
Target sequence (P51787 whole entry, looked up): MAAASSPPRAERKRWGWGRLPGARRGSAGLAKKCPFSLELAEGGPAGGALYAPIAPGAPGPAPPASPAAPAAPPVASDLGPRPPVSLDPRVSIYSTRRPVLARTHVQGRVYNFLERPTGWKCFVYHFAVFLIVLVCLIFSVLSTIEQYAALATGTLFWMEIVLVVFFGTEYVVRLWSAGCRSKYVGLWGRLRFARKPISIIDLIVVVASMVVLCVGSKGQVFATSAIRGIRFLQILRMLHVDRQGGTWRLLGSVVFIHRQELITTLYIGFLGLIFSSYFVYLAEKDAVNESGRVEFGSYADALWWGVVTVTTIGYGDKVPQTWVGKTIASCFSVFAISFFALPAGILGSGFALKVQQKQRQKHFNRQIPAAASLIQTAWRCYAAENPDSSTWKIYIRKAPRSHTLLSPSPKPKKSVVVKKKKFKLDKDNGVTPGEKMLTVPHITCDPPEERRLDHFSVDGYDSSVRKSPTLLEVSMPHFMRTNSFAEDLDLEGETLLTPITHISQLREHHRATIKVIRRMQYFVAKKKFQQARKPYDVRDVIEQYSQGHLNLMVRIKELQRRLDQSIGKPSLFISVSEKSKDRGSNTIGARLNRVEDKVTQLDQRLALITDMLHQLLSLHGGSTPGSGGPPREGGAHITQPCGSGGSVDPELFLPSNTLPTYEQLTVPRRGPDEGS
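System: CHO-K1 cells stably expressing KCNQ1 / Medium: assay buffer for compound exposure, DMSO matched across wells / Reagent: thallium- and potassium-containing depolarizing buffer / Compound: one concentration, matched DMSO / Incubation: 20 min compound pretreatment at room temperature / Measured by: kinetic FluxOR fluorescence, 10 s baseline plus 110 s post-stimulus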
KCNQ1 block – inhibitors of human KCNQ1 channel, primary screen, cell-based, thallium flux, high-throughput; CHO-K1 KCNQ1, FluxOR thallium flux fluorescence; active compounds read high; 1.3% of 310,000 active; B-score at 10 µM; Potassium voltage-gated channel subfamily KQT member 1 (Homo sapiens), P51787;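 active = compounds whose thallium flux B-score, printed positive for inhibition, exceeds three library SD while starting fluorescence stays within three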;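 also: channel opened by potassium depolarization with thallium stimulus after 20 min compound exposure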
Kir21 block – inhibitors of mouse Kir2.1 inward-rectifier potassium channel; HEK293-Kir2.1, FluxOR thallium flux fluorescence; active compounds read low; B-score at 10 µM; 0.85% of 310,000 active;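 active = fluorescence ratio B-score at or below minus 3 SD of library scores, with starting-brightness B-score within 2 SD, cut at about -4.2 in these data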;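 also: channel flux triggered by added potassium and thallium sulfate stimulus; B-score of peak minus minimum fluorescence over baseline after thallium stimulus; more negative B-score means stronger Kir2.1 block with less thallium influx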
hERG rescue – hERG rescue from dofetilide block, primary screen, cell-based, CHO-hERG, FluxOR thallium flux, dofetilide IC70; Voltage-gated inwardly rectifying potassium channel KCNH2 (Homo sapiens), Q12809; dofetilide IC70 present; activation (rescue from dofetilide block), less the hit threshold, % at 10 µM; 0.51% of 310,000 active; AID 1511, 2009;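 active = activation above the mean of controls blocked by dofetilide plus 5 SD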;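 also: thallium influx through hERG after potassium depolarization seen as dye fluorescence rise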
KCNK9 block – KCNK9 potassium channel inhibitors, primary screen, HEK293 cells, thallium flux. B-score at 10 µM. AID 488922, 2010. FluxOR thallium flux fluorescence; active compounds read low. 1.2% of 310,000 active;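 active = ratio B-score over 3 SD below the library mean, with starting fluorescence within 5 SD of its mean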;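 also: negative B-score means less thallium flux so channel inhibition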
KCNK9 block conf – KCNK9 potassium channel inhibitors, confirmation, HEK293 cells, thallium flux, duplicate; FluxOR thallium flux fluorescence; shares compounds with KCNK9 block; inhibition, % at 10 µM; 43% of 4,900 active; AID 492992, 2010;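 active = thallium signal inhibited by more than 5 SD of the compound-free buffer control wells, on both duplicate plates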;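 also: 0% = assay buffer control wells without compound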
Kir21 sel – mouse Kir2.1 channel inhibition, confirmation, selectivity assay for KCNK9 modulator project, cell-based, HEK293, thallium flux; shares compounds with KCNK9 block; 4% of 4,900 active; inhibition, % at 10 µM; Kir2.1 cells, FluxOR thallium flux fluorescence; AID 492993, 2010;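 active = thallium signal drop more than 5 SD beyond the mean of the no-compound control wells, seen in both duplicate plates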;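 also: signal is fluorescence rise after thallium addition divided by baseline fluorescence; plate controls were assay buffer only for no effect and full block by chlorpromazine control for full effect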
HEK293 Tl ctr – thallium flux in non-induced HEK293 cells, confirmation, counter-screen for KCNK9 inhibitor project, cell-based, second counter screen, non-induced KCNK9-HEK293. shares compounds with KCNK9 block. FluxOR thallium flux. inhibition, % at 10 µM. 40% of 4,900 active. AID 492997, 2010;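 active = thallium signal drop beyond 5 SD of the untreated control mean, on both duplicate plates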;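 also: plate controls were buffer only IC0 wells for no effect and SID17386958 at its maximal inhibitory level for full effect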
* = called active by the depositor; i = inactive; · = not tested or not shown. Rows were chosen to be rich in hits. Some 3.7% of all compounds tested hit in one or more screens of this group.

SMILES	KCNK3 inh	KCNQ1 pot	KCNQ1 block	Kir21 block	hERG rescue	KCNK9 block	KCNK9 block conf	Kir21 sel	HEK293 Tl ctr
COC(=O)c1cn(C(=O)c2ccc(C)cc2C)c2ccccc12	i	i	i	-0.31	-12	i	i	i	32%*
CC(C)=CCSc1nnc([C@@H](NC(=O)OC(C)(C)C)C(C)C)o1	i	i	i	-1.7	-5	i	·	·	·
CCOc1cc(/C=N/NC(=O)CN2CCCCC2)ccc1OCc1ccccc1	i	i	i	-2	-10	i	·	·	·
Cc1cccc(C)c1NS(=O)(=O)c1cc2c3c(c1)CC(=O)N3CCC2	i	i	i	0.01	-6	i	·	·	·
O=C(COC(=O)c1cc(=O)[nH]c2ccccc12)c1cccs1	i	i	i	1.1	-11	i	·	·	·
Cc1ccc(/C=C2\SC(=S)N(CCCC(=O)Nc3ccccc3C(=O)O)C2=O)cc1	i	i	i	-0.08	-15	i	·	·	·
O=C(c1cc(COc2ccc3ncccc3c2)on1)N1CCCC1	i	i	i	1.4	-11	i	·	·	·
COc1cc(N2CCCC2)c(OC)cc1/C=C(/C#N)c1ccc(F)cc1	i	i	7*	1.5	-15	-12*	50%*	i	66%*
O=C(CN1CCC(Cc2ccccc2)CC1)NC(=O)NC1CCCCC1	i	i	i	-1.1	-15	i	i	i	i
Cc1cc(C)c2cc(C(=O)N3CCC(Cc4ccccc4)CC3)[nH]c2c1	i	i	i	-1.7	-13	i	i	i	i
Cc1cccc(-c2onc3ccc(C(=O)/C=C/N(C)C)cc23)c1	i	i	i	-0.12	-2	i	i	i	i
Cc1ccc(C(=O)NCCSCc2ccccc2)cc1[N+](=O)[O-]	i	i	i	0.03	-3	i	·	·	·
Cc1ccc(-c2csc(NC(=O)c3ccc(-c4ccccc4)cc3)n2)o1	i	i	i	0.6	-15	-9.7*	i	i	i
CCCOc1ccc(OCCOCCNCc2ccccc2)cc1	i	i	i	-2.9	-4	i	·	·	·
COc1cccc(CC(=O)OCC(=O)NC(=O)c2ccc(OC(F)F)cc2)c1	i	i	i	-6.7e-16	-9	i	·	·	·
COc1ccc(CN(C(=O)c2cc(=O)c3cc(C)cc(C)c3o2)C2CCS(=O)(=O)C2)cc1 (stereo unspecified)	i	i	i	0.22	-1	i	·	·	·
COc1cccc(-c2ccc(C#N)c(OC(=O)c3c(Cl)cccc3Cl)n2)c1	i	i	i	-1.2	-6	-10*	38%*	i	28%*
COc1ccc(NC(=O)CN2CCN(CC(=O)Nc3cc(OC)cc(OC)c3)CC2)cc1	i	·	·	·	·	·	·	·	·
CCc1cc(/C(Cc2cscn2)=N\O)c(O)cc1O	i	i	i	-2.1	-6	i	·	·	·
CCSC1OC(C(COC(C)=O)OC(C)=O)C(OC(C)=O)C1NC(C)=S (stereo unspecified)	i	·	·	·	·	·	·	·	·
COc1cccc(C(=O)OCCN2CCCCC2)c1	i	i	i	-1.1	-8	i	i	i	i
CCOC(=O)C1CCCN(CC(O)COCc2ccccc2OC)C1 (stereo unspecified)	i	i	i	-2	-4	i	i	i	i
Cc1cccc(C(=O)Nc2sc(-c3ccccc3)cc2C(=O)O)c1	i	i	i	-1.2	-22	i	i	i	i
COc1cccc(OCCNCc2ccccc2)c1	i	i	i	-0.91	-1	i	·	·	·
O=C(COc1ccccc1C(=O)c1cnn(-c2ccccc2)c1)Nc1ccccc1	i	i	i	0.04	-14	i	·	·	·
SMILES	KCNK3 inh	KCNQ1 pot	KCNQ1 block	Kir21 block	hERG rescue	KCNK9 block	KCNK9 block conf	Kir21 sel	HEK293 Tl ctr
CC1CCCC(C)N1C(=O)COC(=O)c1ccc(F)c(S(=O)(=O)N2CCOCC2)c1 (stereo unspecified)	i	i	i	-0.29	-11	i	·	·	·
O=C(Nc1cccc(C(F)(F)F)c1)C1(c2ccccc2)CC1	i	i	i	1.7	-11	-12*	53%*	i	37%*
CC(Sc1nnc(C2CC2)n1N)C(=O)NC1CCCCC1C (stereo unspecified)	i	i	i	0.69	-10	i	·	·	·
O=S(=O)(N/N=C/c1ccc(Cl)cc1)c1ccc(Cc2ncc(C(F)(F)F)cc2Cl)s1	-9.3*	i	10*	-0.58	-17	i	i	i	i
Fc1ccc(-[n+]2nc(Nc3ccccc3)sc2-c2c3ccccc3cc3ccccc23)cc1	i	i	11*	-1.2	-21	-12*	34%*	i	i
COC(=O)c1c(NC(NC(=O)CC(C)C)C(Cl)(Cl)Cl)sc2c1CCC2 (stereo unspecified)	i	i	i	-0.88	-12	-9.7*	i	i	49%*
Clc1ccccc1CSc1ncn(-c2ccccc2)n1	i	i	i	-0.02	-14	i	·	·	·
COc1ccc(C(=O)C2CCCN(C(=O)c3cccnc3OC)C2)c(C)c1 (stereo unspecified)	i	i	i	2.5	-12	i	i	i	i
CC(C)CNC(=O)c1nn(Cc2ccccc2)c(=O)c2ccccc12	i	i	i	-0.23	-3	i	·	·	·
N#C/C(N=Nc1ccccc1O)=N\Nc1ccccc1O	i	i	6*	-1.7	-37	-8.7*	30%*	30%*	i
Cc1cccc(N2CCN(C(=O)CCC(=O)N3CC(C)Oc4ccccc43)CC2)c1C (stereo unspecified)	i	i	i	-1	-18	i	i	i	i
